Experimental data published in ChEMBL document CHEMBL1133934, “Metabolic stabilization of benzylidene ketal M(2) muscarinic receptor antagonists via halonaphthoic acid substitution” (Bioorg Med Chem Lett, 2001).

What was measured:
[1] = target: T1, Muscarinic acetylcholine receptor M2 (Homo sapiens, UniProt P08172); test: Antagonistic activity against muscarinic acetylcholine receptor M2; assay type: functional
T1 sequence (P08172 whole entry): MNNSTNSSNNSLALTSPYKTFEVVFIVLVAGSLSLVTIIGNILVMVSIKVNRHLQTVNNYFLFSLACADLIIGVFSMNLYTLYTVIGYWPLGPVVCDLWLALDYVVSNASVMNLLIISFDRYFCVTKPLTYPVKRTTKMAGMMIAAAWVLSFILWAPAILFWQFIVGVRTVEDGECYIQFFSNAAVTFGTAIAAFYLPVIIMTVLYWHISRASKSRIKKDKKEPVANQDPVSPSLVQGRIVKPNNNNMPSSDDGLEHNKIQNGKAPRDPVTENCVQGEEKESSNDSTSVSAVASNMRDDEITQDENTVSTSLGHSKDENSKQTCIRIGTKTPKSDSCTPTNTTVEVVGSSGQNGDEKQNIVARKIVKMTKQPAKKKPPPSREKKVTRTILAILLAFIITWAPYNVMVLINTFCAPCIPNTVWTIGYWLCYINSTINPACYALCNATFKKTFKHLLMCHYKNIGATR
How it was run: (§1)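 Muscarinic receptor binding by a method described elsewhere; values are the mean of duplicates (SEM < 15%), each determination performed at least twice. Selectivity expressed as the ratio of M1 or M3 to M2 binding.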

Rattus norvegicus = test: Percent of Acetylcholine (ACh) released above baseline in rat striatum at the dose of 10 mg/kg p.o. (0-2h); assay type: functional; settings: route oral
How it was run: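 Rats dosed orally at 10 mg/kg in 20% HPβCD; microdialysis of striatum measuring ACh release over the 2 h experiment. Stimulation judged against pre-injection baseline, significance p < 0.05 by Duncan's multiple range statistic.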

[2] = target: T1, Muscarinic acetylcholine receptor M2; test: Antagonistic activity against Muscarinic acetylcholine receptor M2; assay type: functional; how it was run: as §1
[3] = target: Muscarinic acetylcholine receptors; M2 & M3 (Homo sapiens) (UniProt P20309+P08172); test: Selectivity ratio of M3 muscarinic receptor to that of M2 muscarinic receptor; assay type: protein assay; how it was run: as §1
[4] = target: Muscarinic acetylcholine receptors; M1 & M2 (Homo sapiens) (UniProt P11229+P08172); test: Selectivity ratio of M1 muscarinic receptor to that of M2 muscarinic receptor; assay type: protein assay; how it was run: as §1
[5] = Pharmacokinetic property at the dose of 10 mg/kg (20% HPbetaCD) concentration in rat (0 to 6 hr) p.o.; settings: in vivo, po

Sequence of Muscarinic acetylcholine receptors; M2 & M3 (Homo sapiens) (P20309 whole entry, looked up, one chain of several): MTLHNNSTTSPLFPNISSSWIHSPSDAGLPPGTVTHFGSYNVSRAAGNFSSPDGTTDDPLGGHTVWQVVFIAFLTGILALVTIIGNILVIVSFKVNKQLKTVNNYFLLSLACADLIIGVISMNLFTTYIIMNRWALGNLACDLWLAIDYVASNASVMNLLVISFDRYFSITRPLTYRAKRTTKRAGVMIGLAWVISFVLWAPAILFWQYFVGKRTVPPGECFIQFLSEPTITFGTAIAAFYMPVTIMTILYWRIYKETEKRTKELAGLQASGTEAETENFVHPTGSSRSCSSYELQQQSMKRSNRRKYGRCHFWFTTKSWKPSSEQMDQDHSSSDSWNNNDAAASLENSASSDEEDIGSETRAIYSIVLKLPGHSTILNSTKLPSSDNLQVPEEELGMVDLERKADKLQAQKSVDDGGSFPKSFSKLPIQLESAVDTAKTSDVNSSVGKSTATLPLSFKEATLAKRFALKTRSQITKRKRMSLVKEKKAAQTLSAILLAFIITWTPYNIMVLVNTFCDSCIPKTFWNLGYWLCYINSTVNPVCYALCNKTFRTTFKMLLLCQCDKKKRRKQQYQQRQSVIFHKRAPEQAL
Sequence of Muscarinic acetylcholine receptors; M1 & M2 (Homo sapiens) (P11229 whole entry, looked up, one chain of several): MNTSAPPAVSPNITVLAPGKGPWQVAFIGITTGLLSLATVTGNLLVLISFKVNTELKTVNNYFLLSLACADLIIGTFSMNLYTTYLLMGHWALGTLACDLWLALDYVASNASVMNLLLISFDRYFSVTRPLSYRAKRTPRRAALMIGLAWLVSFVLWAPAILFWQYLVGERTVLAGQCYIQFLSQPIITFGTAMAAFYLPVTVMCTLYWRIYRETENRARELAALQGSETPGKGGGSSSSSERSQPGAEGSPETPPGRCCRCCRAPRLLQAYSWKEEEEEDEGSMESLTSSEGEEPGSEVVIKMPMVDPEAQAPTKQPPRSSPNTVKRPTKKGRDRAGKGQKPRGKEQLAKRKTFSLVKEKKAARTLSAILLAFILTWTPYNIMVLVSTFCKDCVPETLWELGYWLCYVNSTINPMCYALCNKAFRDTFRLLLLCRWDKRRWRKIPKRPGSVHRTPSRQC

SMILES | Ki [1] | MD (Rattus norvegicus) | Ki [2] | further results
COc1ccc(S(=O)(=O)c2ccc(C3(C4CCN(C5CCN(C(=O)c6cccc7ccccc67)CC5)CC4)OCCO3)cc2)cc1 | 0.14 nM | – | – | –
COc1ccc(S(=O)(=O)c2ccc(C3(C4CCN(C5CCN(C(=O)c6cccc7c(F)ccc(F)c67)CC5)CC4)OCCO3)cc2)cc1 | – | 120% | 0.29 nM | –
CCCS(=O)(=O)N1CCC(N2CCC(C3(c4ccc(S(=O)(=O)c5ccc(OC)cc5)cc4)OCCO3)CC2)CC1 | – | – | 33.3 nM | Selectivity ratio [3]: 25.3; Selectivity ratio [4]: 18.3
COc1ccc(S(=O)(=O)c2ccc(C3(C4CCN(C5CCN(C(=O)c6cccc7cc(F)ccc67)CC5)CC4)OCCO3)cc2)cc1 | 0.81 nM | – | – | –
COc1ccc(S(=O)(=O)c2ccc(C3(C4CCN(C5CCN(C(=O)c6cccc7ccc(F)cc67)CC5)CC4)OCCO3)cc2)cc1 | 1.2 nM | – | – | –
COc1ccc(S(=O)(=O)c2ccc(C3(C4CCN(C5CCN(C(=O)c6ccc(F)c7ccccc67)CC5)CC4)OCCO3)cc2)cc1 | 0.51 nM | 180% | – | –
COc1ccc(S(=O)(=O)c2ccc(C3(C4CCN(C5CCN(C(=O)c6cccc7cc(Cl)ccc67)CC5)CC4)OCCO3)cc2)cc1 | 1.4 nM | – | – | –
CCCS(=O)(=O)N1CCC(N2CCC(C3(c4ccc(S(=O)(=O)c5ccc6c(c5)OCO6)cc4)OCCO3)CC2)CC1 | – | – | – | Selectivity ratio [3]: 93; Selectivity ratio [4]: 102
COc1ccc(S(=O)(=O)c2ccc(C3(C4CCN(C5CCN(C(=O)c6cccc7cccc(F)c67)CC5)CC4)OCCO3)cc2)cc1 | – | – | 0.99 nM | –
COc1ccc(S(=O)(=O)c2ccc(C3(C4CCN(C5CCN(C(=O)c6cccc7c(Br)cccc67)CC5)CC4)OCCO3)cc2)cc1 | 0.51 nM | 125% | – | AUC at 6 h [5]: 702 ng·h/mL
COc1ccc(S(=O)(=O)c2ccc(C3(C4CCN(C5CCN(C(=O)c6cccc7c(F)cc(F)cc67)CC5)CC4)OCCO3)cc2)cc1 | – | 133% | 0.23 nM | AUC at 6 h [5]: 367 ng·h/mL
COc1ccc(S(=O)(=O)c2ccc(C3(C4CCN(C5CCN(C(=O)c6cccc7c(F)cccc67)CC5)CC4)OCCO3)cc2)cc1 | 0.2 nM | 140% | – | AUC at 6 h [5]: 130 ng·h/mL
